Activity calls are given as the source filed them. No cut-off for these calls is given here.
What was measured:
MCF7 [1] = assay: Cytotoxicity against human MCF7 cells after 24 hrs by MTT assay; format: functional, cell-based; details: MCF7, 24 h, in the assay text read “XTT assay” for “MTT assay”
Method in brief: (§1)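 Cells grown in RPMI with fetal calf serum, penicillin/streptomycin, 37 °C, 5% CO2. Seeded 2 × 10^4 cells/well, then 24 h. Medium replaced with compound at 3.9–500 µg/ml (DMSO stocks diluted in medium, final DMSO under 0.1%). XTT read-out of mitochondrial activity: 3 h at 37 °C, OD 480 nm (reference 680 nm). IC50 by non-linear regression; duplicate experiments; cisplatin positive control.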

[2] = Cytotoxicity against mouse NIH/3T3 cells after 24 hrs by MTT assay; format: cell-based; details: NIH3T3, 24 h, in the assay text read “XTT assay” for “MTT assay”; method in brief: as §1
MCF7 [3] = assay: Inhibition of DNA synthesis in human MCF7 cells at 0.5 times cytotoxic IC50 level after 24 hrs by 5-bromo-20-deoxy-uridine incorporation method; format: functional
Method in brief: (§2)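 BrdU ELISA on MCF-7 seeded at 2 × 10^4 cells/well. Compounds given at IC50/2, IC50 and 2 × IC50 (from the XTT assay) for 24 h or 48 h. BrdU added for 2 h at 37 °C, then anti-BrdU-POD for 90 min, three PBS washes and colorimetric substrate. Untreated control absorbance set as 0% inhibition. Means of two independent experiments ± SD of four wells; cisplatin positive control.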

MCF7 [4] = assay: Inhibition of DNA synthesis in human MCF7 cells at cytotoxic IC50 level after 24 hrs by 5-bromo-20-deoxy-uridine incorporation method; format: functional; method in brief: as §2
MCF7 [5] = assay: Inhibition of DNA synthesis in human MCF7 cells at 2 times cytotoxic IC50 level after 24 hrs by 5-bromo-20-deoxy-uridine incorporation method; format: functional; method in brief: as §2
MCF7 [6] = assay: Inhibition of DNA synthesis in human MCF7 cells at 0.5 times cytotoxic IC50 level after 48 hrs by 5-bromo-20-deoxy-uridine incorporation method; format: functional; method in brief: as §2
MCF7 [7] = assay: Inhibition of DNA synthesis in human MCF7 cells at cytotoxic IC50 level after 48 hrs by 5-bromo-20-deoxy-uridine incorporation method; format: functional; method in brief: as §2
MCF7 [8] = assay: Inhibition of DNA synthesis in human MCF7 cells at 2 times cytotoxic IC50 level after 48 hrs by 5-bromo-20-deoxy-uridine incorporation method; format: functional; method in brief: as §2
MCF7 [9] = assay: Induction of apoptosis in human MCF7 cells assessed as viable cells level at cytotoxic IC50 level after 24 hrs by Annexin V/PI dual staining based flow cytometry (reference value: 94.36 %); format: functional
MCF7 [10] = assay: Induction of apoptosis in human MCF7 cells assessed as early apoptotic cells level at cytotoxic IC50 level after 24 hrs by Annexin V/PI dual staining based flow cytometry (reference value: 0.46%); format: functional
MCF7 [11] = assay: Induction of apoptosis in human MCF7 cells assessed as late apoptotic cells level at cytotoxic IC50 level after 24 hrs by Annexin V/PI dual staining based flow cytometry (reference value: 1.52 %); format: functional
MCF7 [12] = assay: Induction of apoptosis in human MCF7 cells assessed as necrotic cells level at cytotoxic IC50 level after 24 hrs by Annexin V/PI dual staining based flow cytometry (reference value: 3.66 %); format: functional
MCF7 [13] = assay: Inhibition of DNA synthesis in human MCF7 cells at 22.09 ug/ml after 48 hrs by 5-bromo-20-deoxy-uridine incorporation method; format: functional; details: MCF7, 48 h
Method in brief: (§3)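 MCF-7 seeded at 2 × 10^4 cells/well and exposed to compound for 48 h at the stated concentration. BrdU added for 2 h at 37 °C, then anti-BrdU-POD for 90 min, PBS washes and colorimetric substrate. Inhibition taken relative to untreated control absorbance (set as 0%). Means of two independent experiments ± SD of four wells.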

MCF7 [14] = assay: Inhibition of DNA synthesis in human MCF7 cells at 44.18 ug/ml after 48 hrs by 5-bromo-20-deoxy-uridine incorporation method; format: functional; details: MCF7, 48 h; method in brief: as §3
MCF7 [15] = assay: Inhibition of DNA synthesis in human MCF7 cells at 15.32 ug/ml after 48 hrs by 5-bromo-20-deoxy-uridine incorporation method; format: functional; details: MCF7, 48 h; method in brief: as §3
MCF7 [16] = assay: Inhibition of DNA synthesis in human MCF7 cells at 30.63 ug/ml after 48 hrs by 5-bromo-20-deoxy-uridine incorporation method; format: functional; details: MCF7, 48 h; method in brief: as §3
MCF7 [17] = assay: Inhibition of DNA synthesis in human MCF7 cells at 61.26 ug/ml after 48 hrs by 5-bromo-20-deoxy-uridine incorporation method; format: functional; details: MCF7, 48 h; method in brief: as §3

SMILES	IC50 (MCF7 [1]) [µM]	IC50 [2] [µM]	further results
Cc1ccc(-c2nnc(N3CCN(C(=O)CN4CCN(c5ccccc5)CC4)CC3)nc2-c2ccc(C)cc2)cc1	914	> 914	
O=C(CN1CCN(c2ccc([N+](=O)[O-])cc2)CC1)N1CCN(c2nnc(-c3ccc(Cl)cc3)c(-c3ccc(Cl)cc3)n2)CC1	> 790	> 790	
O=C(CN1CCN(c2ccc([N+](=O)[O-])cc2)CC1)N1CCN(c2nnc(-c3ccccc3)c(-c3ccccc3)n2)CC1	> 886	> 886	
Cc1ccc(-c2nnc(N3CCN(C(=O)CN4CCN(c5cccc(Cl)c5)CC4)CC3)nc2-c2ccc(C)cc2)cc1	797	859	
COc1cccc(N2CCN(CC(=O)N3CCN(c4nnc(-c5ccccc5)c(-c5ccccc5)n4)CC3)CC2)c1	> 911	361	
O=C(CN1CCN(c2ccccc2Cl)CC1)N1CCN(c2nnc(-c3ccccc3)c(-c3ccccc3)n2)CC1	263	350	
Cc1ccc(-c2nnc(N3CCN(C(=O)CN4CCN(c5ccccc5Cl)CC4)CC3)nc2-c2ccc(C)cc2)cc1	859	> 859	
COc1ccc(-c2nnc(N3CCN(C(=O)CN4CCN(c5ccc(OC)cc5)CC4)CC3)nc2-c2ccc(OC)cc2)cc1	> 821	> 821	
COc1cccc(N2CCN(CC(=O)N3CCN(c4nnc(-c5ccc(C)cc5)c(-c5ccc(C)cc5)n4)CC3)CC2)c1	867	> 866	
COc1ccccc1N1CCN(CC(=O)N2CCN(c3nnc(-c4ccccc4)c(-c4ccccc4)n3)CC2)CC1	167	444	inhibition (INH) (MCF7 [3]): 22.44%; inhibition (INH) (MCF7 [4]): 76.35%; inhibition (INH) (MCF7 [5]): 81.61%; inhibition (MCF7 [6]): Active; inhibition (MCF7 [7]): Active; inhibition (MCF7 [8]): Active; Activity (MCF7 [9]): 82.5%; Activity (MCF7 [10]): 0%; Activity (MCF7 [11]): 0.4%; Activity (MCF7 [12]): 17.1%
Cc1ccc(-c2nnc(N3CCN(C(=O)CN4CCN(c5ccc(Cl)cc5)CC4)CC3)nc2-c2ccc(C)cc2)cc1	660	567	
COc1ccc(-c2nnc(N3CCN(C(=O)CN4CCN(c5cccc(OC)c5)CC4)CC3)nc2-c2ccc(OC)cc2)cc1	> 821	> 821	
COc1ccc(-c2nnc(N3CCN(C(=O)CN4CCN(c5ccccc5Cl)CC4)CC3)nc2-c2ccc(OC)cc2)cc1	> 814	> 814	
COc1ccc(-c2nnc(N3CCN(C(=O)CN4CCN(c5ccccc5)CC4)CC3)nc2-c2ccc(OC)cc2)cc1	> 864	> 864	
COc1cccc(N2CCN(CC(=O)N3CCN(c4nnc(-c5ccc(Cl)cc5)c(-c5ccc(Cl)cc5)n4)CC3)CC2)c1	149	202	Activity (MCF7 [9]): 71.3%; Activity (MCF7 [10]): 0.9%; Activity (MCF7 [11]): 3.3%; Activity (MCF7 [12]): 24.5%
COc1ccccc1N1CCN(CC(=O)N2CCN(c3nnc(-c4ccc(C)cc4)c(-c4ccc(C)cc4)n3)CC2)CC1	59.4	133	inhibition at 22.09 µg/mL (MCF7 [13]): 78.5%; inhibition at 44.18 µg/mL (MCF7 [14]): 78.7%; Activity (MCF7 [9]): 63.4%; Activity (MCF7 [10]): 2.6%; Activity (MCF7 [11]): 5.8%; Activity (MCF7 [12]): 28.2%

SMILES	IC50 (MCF7 [1]) [µM]	IC50 [2] [µM]	further results
COc1ccc(-c2nnc(N3CCN(C(=O)CN4CCN(c5ccccc5OC)CC4)CC3)nc2-c2ccc(OC)cc2)cc1	> 821	> 821	
COc1ccc(-c2nnc(N3CCN(C(=O)CN4CCN(c5cccc(Cl)c5)CC4)CC3)nc2-c2ccc(OC)cc2)cc1	> 814	> 814	
COc1ccccc1N1CCN(CC(=O)N2CCN(c3nnc(-c4ccc(Cl)cc4)c(-c4ccc(Cl)cc4)n3)CC2)CC1	330	404	
O=C(CN1CCN(c2cccc(Cl)c2)CC1)N1CCN(c2nnc(-c3ccc(Cl)cc3)c(-c3ccc(Cl)cc3)n2)CC1	> 803	> 803	
COc1ccc(-c2nnc(N3CCN(C(=O)CN4CCN(c5ccc(Cl)cc5)CC4)CC3)nc2-c2ccc(OC)cc2)cc1	607	> 814	
O=C(CN1CCN(c2ccc(Cl)cc2)CC1)N1CCN(c2nnc(-c3ccccc3)c(-c3ccccc3)n2)CC1	56.3	113	inhibition (INH) (MCF7 [6]): 24.98%; inhibition (INH) (MCF7 [7]): 52.05%; inhibition (INH) (MCF7 [8]): 62.34%; Activity (MCF7 [9]): 76.4%; Activity (MCF7 [10]): 2.1%; Activity (MCF7 [11]): 10.3%; Activity (MCF7 [12]): 11.2%
O=C(CN1CCN(c2ccc(Cl)cc2)CC1)N1CCN(c2nnc(-c3ccc(Cl)cc3)c(-c3ccc(Cl)cc3)n2)CC1	> 803	> 803	
O=C(CN1CCN(c2ccccc2)CC1)N1CCN(c2nnc(-c3ccccc3)c(-c3ccccc3)n2)CC1	> 963	> 963	
Cc1ccc(-c2nnc(N3CCN(C(=O)CN4CCN(c5ccc([N+](=O)[O-])cc5)CC4)CC3)nc2-c2ccc(C)cc2)cc1	845	> 845	
O=C(CN1CCN(c2ccccc2Cl)CC1)N1CCN(c2nnc(-c3ccc(Cl)cc3)c(-c3ccc(Cl)cc3)n2)CC1	396	> 803	
COc1ccc(N2CCN(CC(=O)N3CCN(c4nnc(-c5ccccc5)c(-c5ccccc5)n4)CC3)CC2)cc1	> 911	> 911	
O=C(CN1CCN(c2ccccc2)CC1)N1CCN(c2nnc(-c3ccc(Cl)cc3)c(-c3ccc(Cl)cc3)n2)CC1	> 850	> 850	
COc1ccc(-c2nnc(N3CCN(C(=O)CN4CCN(c5ccc([N+](=O)[O-])cc5)CC4)CC3)nc2-c2ccc(OC)cc2)cc1	> 801	> 801	
COc1ccc(N2CCN(CC(=O)N3CCN(c4nnc(-c5ccc(C)cc5)c(-c5ccc(C)cc5)n4)CC3)CC2)cc1	53	116	inhibition (INH) (MCF7 [3]): 56.94%; inhibition (INH) (MCF7 [4]): 77.82%; inhibition (INH) (MCF7 [5]): 88.52%; inhibition at 15.32 µg/mL (MCF7 [15]): 76.7%; inhibition at 30.63 µg/mL (MCF7 [16]): 86%; inhibition at 61.26 µg/mL (MCF7 [17]): 88.9%; Activity (MCF7 [9]): 66.5%; Activity (MCF7 [10]): 0.6%; Activity (MCF7 [11]): 6.2%; Activity (MCF7 [12]): 26.7%
O=C(CN1CCN(c2cccc(Cl)c2)CC1)N1CCN(c2nnc(-c3ccccc3)c(-c3ccccc3)n2)CC1	56.3	178	inhibition (INH) (MCF7 [3]): 26.06%; inhibition (INH) (MCF7 [4]): 31.36%; inhibition (INH) (MCF7 [5]): 41.48%; inhibition (INH) (MCF7 [6]): 56.59%; inhibition (INH) (MCF7 [7]): 61.16%; inhibition (INH) (MCF7 [8]): 70.18%; Activity (MCF7 [9]): 76.9%; Activity (MCF7 [10]): 2.2%; Activity (MCF7 [11]): 9.4%; Activity (MCF7 [12]): 11.5%
COc1ccc(N2CCN(CC(=O)N3CCN(c4nnc(-c5ccc(Cl)cc5)c(-c5ccc(Cl)cc5)n4)CC3)CC2)cc1	> 809	> 809	

Source: ChEMBL document CHEMBL3351961, “In vitro antitumor activity evaluation of some 1,2,4-triazine derivatives bearing piperazine amide moiety against breast cancer cells” (Bioorg Med Chem, 2014)
